Measurements from ChEMBL document CHEMBL1649070, “Virtual screening identification of nonfolate compounds, including a CNS drug, as antiparasitic agents inhibiting pteridine reductase” (J Med Chem, 2011).
Values after ≈ are worked out from the molar mass of the structure shown. Active and inactive are the calls of the source. No cut-off for these calls is given here.

Experiments:
[1] = molecular target: T1, Pteridine reductase 1 (Leishmania major) (UniProt Q01782); details: at 500 µM
T1 sequence (whole entry): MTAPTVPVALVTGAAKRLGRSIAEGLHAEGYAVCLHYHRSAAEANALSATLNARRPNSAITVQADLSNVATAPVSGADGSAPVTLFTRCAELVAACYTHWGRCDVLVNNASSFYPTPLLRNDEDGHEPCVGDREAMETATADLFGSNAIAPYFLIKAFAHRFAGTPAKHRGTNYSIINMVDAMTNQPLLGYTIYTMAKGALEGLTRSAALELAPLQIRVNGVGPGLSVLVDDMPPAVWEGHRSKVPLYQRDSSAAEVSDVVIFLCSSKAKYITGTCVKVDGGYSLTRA

[2] = molecular target: Bifunctional dihydrofolate reductase-thymidylate synthase (Leishmania major) (UniProt P07382); assay: Inhibition of Leishmania major DHFR at 50 uM
Chain of Bifunctional dihydrofolate reductase-thymidylate synthase (Leishmania major) (P07382 whole entry, looked up): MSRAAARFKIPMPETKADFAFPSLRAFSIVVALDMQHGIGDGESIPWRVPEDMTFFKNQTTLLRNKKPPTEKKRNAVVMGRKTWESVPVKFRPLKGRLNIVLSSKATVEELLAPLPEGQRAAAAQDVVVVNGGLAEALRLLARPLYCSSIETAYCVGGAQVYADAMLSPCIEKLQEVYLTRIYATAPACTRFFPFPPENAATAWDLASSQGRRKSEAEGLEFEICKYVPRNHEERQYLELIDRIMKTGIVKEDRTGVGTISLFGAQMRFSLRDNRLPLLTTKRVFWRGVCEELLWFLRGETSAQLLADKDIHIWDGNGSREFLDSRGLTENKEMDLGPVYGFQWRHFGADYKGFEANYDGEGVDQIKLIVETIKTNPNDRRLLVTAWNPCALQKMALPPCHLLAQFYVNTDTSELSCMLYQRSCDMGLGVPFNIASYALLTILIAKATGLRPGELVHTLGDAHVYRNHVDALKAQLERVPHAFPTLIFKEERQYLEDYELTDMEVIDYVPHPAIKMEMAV
Method in brief: (§1)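 NADPH oxidation followed at 340 nm. Compounds in DMSO, screened at a single concentration between 25 μM and 1 mM. Measurements run in triplicate.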

[3] = molecular target: T2, Dihydrofolate reductase (Homo sapiens) (UniProt P00374); assay: Inhibition of human DHFR at 50 uM
T2 sequence (whole entry): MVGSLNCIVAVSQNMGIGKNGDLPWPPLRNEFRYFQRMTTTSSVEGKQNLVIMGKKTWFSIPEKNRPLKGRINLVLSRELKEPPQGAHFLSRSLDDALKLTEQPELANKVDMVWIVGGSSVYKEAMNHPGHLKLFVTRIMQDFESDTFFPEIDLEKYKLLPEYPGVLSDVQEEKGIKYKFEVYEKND
Method in brief: as §1

[4] = Solubility of the compound at pH 7.4; assay type: physicochemical; details: buffer
[5] = Lipophilicity, log D of the compound in octanol buffer at pH 7.4; assay type: physicochemical
[6] = molecular target: T1, Pteridine reductase 1 (Leishmania major); assay: Inhibition of Leishmania major PTR1 at 5 uM
Method in brief: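 Compounds dissolved in DMSO and screened at a single 5 μM concentration; DMSO kept below 1%. Measurements run in triplicate.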

[7] = Cytotoxicity against human MRC5 cells after 72 hrs by Alamar blue assay; assay type: cell-based; details: read-out: ED50
Leishmania mexicana = assay: Antileishmanial activity against Leishmania mexicana MHOM/BZ/84/BEL46 assessed as growth at 50 ug/ml by Alamar blue assay; assay type: functional
Method in brief: (§2)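 Promastigotes grown in SDM-79, pH 7.3, with 15% heat-inactivated FCS at 28 C in 5% CO2, then seeded at 1 × 10^6 parasites/mL. Each compound tested alone at 50 μg/mL in duplicate as a control for the combination experiments; DMSO below 1% final. After 72 h at 28 C, Alamar Blue added for 4 h; fluorescence read at ex 530 / em 590 nm. Growth expressed as percentage of untreated cultures.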

Leishmania major = assay: Antileishmanial activity against Leishmania major MHOM/SU/73/5-ASKH assessed as growth at 50 ug/ml by Alamar blue assay; assay type: functional
Method in brief: as §2

inhibition [1] | solubility [4] | logD [5] | inhibition [6] | Structure (SMILES) | further results
inactive | – | – | – | CC(=O)c1ccc(C#N)s1 | –
inactive | – | – | – | CC(=O)n1cc(C=O)c2ccccc21 | –
inactive | – | – | – | CC(=O)c1cccc(O)c1 | –
– | 210 µM (≈ 56.2 µg/mL) | 2.2 | inactive | Nc1nnc(CCC(=O)c2ccc(Cl)cc2)s1 | inhibition [2]: inactive; inhibition [3]: inactive
inactive | – | – | – | O=Cc1ccc(O)cc1F | –
inactive | – | – | – | O=Cc1ccc2c(c1)CCO2 | –
inactive | – | – | – | Cc1cc(=O)n(C)c2ccccc12 | –
inactive | – | – | – | COc1ccc(C(C)=O)cc1CCl | –
inactive | – | – | – | Nc1cc(O)c2ccccc2n1 | –
– | 13000 µM (≈ 2170 µg/mL) | 0.82 | inactive | Nc1nnc(-c2ccco2)s1 | –
inactive | – | – | – | O=C(O)c1ccc2cc[nH]c2c1 | –
inactive | – | – | – | O=C(CO)c1ccc(Cl)cc1 | –
inactive | – | – | – | NC(=O)C1=C2CCCc3cccc(c32)C1=O | –
inactive | – | – | – | C/C(=N\N)c1ccc(C)cc1 | –
inactive | – | – | – | Nc1ccnc2ccccc12 | –
inactive | – | – | – | O=C1Cc2ccc(F)cc2N1 | –
inactive | – | – | – | CN(C)C1=C2C=CC=C2C(=O)C1 | –
inactive | – | – | – | Cc1cccc(-c2nnn[nH]2)c1 | –
inactive | – | – | – | Cc1ccc(C=O)cc1F | –
inactive | – | – | – | O=c1[nH]c2c(Cl)cccc2s1 | –
inactive | – | – | – | O=C1CCCN1c1ccccc1 | –
inactive | – | – | – | CCOc1ccc(CO)cc1 | –

inhibition [1] | solubility [4] | logD [5] | inhibition [6] | Structure (SMILES) | further results
inactive | – | – | – | Fc1cccc(-n2ccnc2)c1 | –
inactive | – | – | – | NNc1cccc(F)n1 | –
inactive | – | – | – | COc1ccc2c(c1)c(C=O)cn2C | –
– | 530 µM (≈ 118 µg/mL) | 1.94 | inactive | Nc1nnc(-c2cccc([N+](=O)[O-])c2)s1 | –
inactive | – | – | – | OCc1ccc2[nH]ccc2c1 | –
inactive | – | – | – | Nc1cc(-c2ccccc2)n[nH]1 | –
inactive | – | – | – | Nc1cccc2c1C(=O)c1ccccc1-2 | –
– | 780 µM (≈ 193 µg/mL) | 1.76 | inactive | Nc1nnc(CCCC(=O)c2ccccc2)s1 | –
inactive | – | – | – | Nc1ccc(F)c(N)c1 | –
inactive | – | – | – | COc1ccc(N2CCCC2=O)cc1 | –
inactive | – | – | – | CN(C)c1ccc(C=O)cc1C#N | –
inactive | – | – | – | CN1CCOc2cc(C=O)ccc21 | –
inactive | – | – | – | C#CCn1cc(C(=O)O)c(=O)c2cc(F)c(Cl)cc21 | –
– | 1300 µM (≈ 338 µg/mL) | 0.22 | inactive | Nc1nnc(CN2C(=O)c3ccccc3C2=O)s1 | –
inactive | – | – | – | Nc1ccc(Cl)cc1C=O | –
inactive | – | – | – | Nc1cc(F)ccc1O | –
– | 420 µM (≈ 86.2 µg/mL) | 2.95 | inactive | Cc1ccc(-c2nnc(N)s2)cc1C | –
inactive | – | – | – | Cc1ccc(C(=N)N)cc1 | –
inactive | – | – | – | Clc1cccc(-n2ccnc2)c1 | –
inactive | – | – | – | Cc1cccc2cc[nH]c12 | –
inactive | – | – | – | C=CCc1cc(OC)c(O)cc1C=O | –

The next lines start with the compound.

Structure (SMILES) | inhibition [1] | solubility [4] | logD [5] | inhibition [6] | further results
CCOc1ccc(-c2nnc(N)s2)cc1 | – | 440 µM (≈ 97.4 µg/mL) | 2.73 | inactive | –
Nc1nnc(CCCl)s1 | – | 42000 µM (≈ 6870 µg/mL) | 0.44 | – | –
Nc1nnc(-c2ccncc2)s1 | – | 13000 µM (≈ 2320 µg/mL) | 0.77 | inactive | –
Nc1nnc(-c2ccc3nn[nH]c3c2)s1 | – | 2500 µM (≈ 546 µg/mL) | 0.38 | – | CC50 at 72 h [7]: 51.5 µg/mL (≈ 236 µM)
Cc1ccc(C(=O)Nc2nnc(-c3ccc(C)c(C)c3)s2)cc1C | – | – | – | inactive | –
NCCc1ccc(N)cc1 | inactive | – | – | – | –
Nc1nnc([C@@H](O)c2ccccc2)s1 | – | 3700 µM (≈ 767 µg/mL) | 1 | inactive | –
O=C(CN1C(=O)c2ccccc2C1=O)Nc1nnc(CN2C(=O)c3ccccc3C2=O)s1 | – | – | – | inactive | inhibition [2]: inactive; inhibition [3]: inactive
CCn1nc(C)cc1N | inactive | – | – | – | –
Cc1nnc(N)s1 | – | 210000 µM (≈ 24200 µg/mL) | -0.16 | inactive | –
Nc1ccc(F)c(F)c1N | inactive | – | – | – | –
N#Cc1ccc(-c2nnc(N)s2)cc1 | – | 390 µM (≈ 78.9 µg/mL) | 1.68 | inactive | –
NCCc1ccc(-c2nnc(N)s2)cc1 | – | 210000 µM (≈ 46300 µg/mL) | -0.69 | inactive | –
Cc1nnsc1SC(C)C | inactive | – | – | – | –
O=C(Nc1nnc(-c2ccncc2)s1)c1ccncc1 | – | – | – | inactive | –
O=C(c1ccc(O)cc1)c1ccc(F)cc1 | – | – | – | – | inhibition [2]: inactive; inhibition [3]: inactive
CCC(C)c1nnc(N)s1 (stereo not drawn) | – | 22000 µM (≈ 3460 µg/mL) | 1.25 | inactive | –
Cn1cc(C(=O)O)c2ccccc21 | inactive | – | – | – | –
Nc1nnc(CCOc2ccc(Cl)cc2)s1 | – | 240 µM (≈ 61.4 µg/mL) | 2.44 | inactive | –
c1ccc2cnncc2c1 | inactive | – | – | – | –
O=C(O)CCNC(=O)c1ccc([N+](=O)[O-])cc1 | inactive | – | – | – | –
Nc1nnc(-c2ccccc2)s1 | – | 2000 µM (≈ 354 µg/mL) | 2.03 | inactive | –
Cc1cc(C)cc(-c2nnc(N)s2)c1 | – | 400 µM (≈ 82.1 µg/mL) | 2.95 | inactive | –
Nc1nnc(CCc2ccccc2)s1 | – | 1300 µM (≈ 267 µg/mL) | 2.03 | inactive | –
Nc1nc(-c2ccc(Cl)cc2)cs1 | inactive | – | – | – | –
CCc1nc(N)nc(N)c1-c1ccc(Cl)cc1 [PYRIMETHAMINE] | – | – | – | – | growth, % of control at 50 µg/mL (Leishmania mexicana): 102%; growth, % of control at 50 µg/mL (Leishmania major): 68%; CC50 at 72 h [7]: 16.2 µg/mL (≈ 65.3 µM)
Nc1nnc(-c2cccc(NS(=O)(=O)c3ccc([N+](=O)[O-])cc3)c2)s1 | – | 19 µM (≈ 7.17 µg/mL) | 2.43 | inactive | –
N#C/C=C(/N)N1CCCC1 | inactive | – | – | – | –
Nc1nnc(-c2cccc(NS(=O)(=O)c3cccc([N+](=O)[O-])c3)c2)s1 | – | 24 µM (≈ 9.06 µg/mL) | 2.36 | inactive | –
Nc1nnc(CC2NC(=O)NC2=O)s1 (stereo not drawn) | – | 87000 µM (≈ 18600 µg/mL) | -1.74 | inactive | –
